Results from ChEMBL document CHEMBL1125245, “Quinolone antibacterials: preparation and activity of bridged bicyclic analogues of the C7-piperazine” (J Med Chem, 1991).

Legend:
[1] = system: Escherichia coli; experiment: In vivo protection against gram-negative Escherichia coli vogel in mouse after oral administration.; conditions: read-out: PD50
[2] = Compound evaluated in vitro against five gram-negative bacterial strains and geometric means of the minimum inhibitory concentrations (MIC) reported.; format: functional; design: unit not given here
In short: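 Geometric mean MIC across five Gram-negative strains (E. coli H560, E. coli Vogel, Enterobacter cloacae MA 2646, Klebsiella pneumoniae MGH-2, Proteus rettgeri M1771). Mean taken as antilog of the averaged log MIC values.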

[3] = system: Escherichia coli; experiment: In vivo protection against gram-negative Escherichia coli vogel in mouse after subcutaneous administration; conditions: sc, read-out: PD50
[4] = Compound evaluated in vitro against five gram-positive bacterial strains and geometric means of the minimum inhibitory concentrations (MIC) reported.; format: functional; design: unit not given here
In short: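 Geometric mean MIC across five Gram-positive strains, taken as antilog of the averaged log MIC values.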

[5] = target: DNA gyrase (Escherichia coli, UniProt P0AES4+P0AES6); experiment: Compound evaluated in vitro for the ability to inhibit gyrase.; format: protein-complex assay; conditions: read-out: I50 (converted)
In short: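 DNA gyrase isolated from Escherichia coli H560 cells; inhibition given as I50.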

[6] = system: Streptococcus pneumoniae; experiment: In vivo protection against gram-positive Streptococcus pneumonia (SV-1) in mouse after oral administration.; format: functional; conditions: read-out: PD50
[7] = system: Streptococcus pneumoniae; experiment: In vivo protection against gram-positive Streptococcus pneumonia (SV-1) in mouse after subcutaneous administration; format: functional; conditions: sc, read-out: PD50

SMILES	ED50 [1]	MIC [2]	ED50 [3]	MIC [4]	IC50 [5]	ED50 [6]	ED50 [7]
NC1CCN(c2nc3c(cc2F)c(=O)c(C(=O)O)cn3C2CC2)CC1	4.6 mg/kg	0.11	0.8 mg/kg	0.23	8.66 µM	–	–
O=C(O)c1cn(C2CC2)c2c(F)c(N3CCNCC3)c(F)cc2c1=O	0.5 mg/kg	0.04	0.3 mg/kg	0.4	–	59 mg/kg	29 mg/kg
O=C(O)c1cn(C2CC2)c2nc(N3CCN4CCC3C4)c(F)cc2c1=O (configuration not stated)	0.5 mg/kg	0.11	0.3 mg/kg	0.46	38.5 µM	32 mg/kg	20 mg/kg
CCN[C@H]1C[C@H]2CC[C@@H](C1)N2c1nc2c(cc1F)c(=O)c(C(=O)O)cn2C1CC1	2.8 mg/kg	0.46	2.8 mg/kg	0.26	15.7 µM	23 mg/kg	16 mg/kg
O=C(O)c1cn(C2CC2)c2c(F)c(N3CC4CCC3CN4)c(F)cc2c1=O (configuration not stated)	2.9 mg/kg	0.09	1.3 mg/kg	0.3	16.8 µM	–	–
Nc1c(F)c(N2C[C@H]3CC2CN3)c(F)c2c1c(=O)c(C(=O)O)cn2C1CC1	5 mg/kg	0.04	1 mg/kg	0.09	36.7 µM	> 100 mg/kg	13 mg/kg
Nc1c(F)c(N2CC3CCC2CN3)c(F)c2c1c(=O)c(C(=O)O)cn2C1CC1 (configuration not stated)	3.6 mg/kg	0.06	0.7 mg/kg	0.06	14.1 µM	–	–
CCN[C@@H]1C[C@H]2CC[C@@H](C1)N2c1cc2c(cc1F)c(=O)c(C(=O)O)cn2C1CC1	5.7 mg/kg	0.8	2.3 mg/kg	0.26	15.8 µM	35 mg/kg	23 mg/kg
CCN[C@H]1C[C@H]2CC[C@@H](C1)N2c1c(F)cc2c(=O)c(C(=O)O)cn(C3CC3)c2c1F	> 12.5 mg/kg	0.6	6.5 mg/kg	0.46	15.1 µM	–	–
O=C(O)c1cn(C2CC2)c2nc(N3C[C@H]4CC3CN4)c(F)cc2c1=O	53 mg/kg	0.08	37 mg/kg	0.46	18.3 µM	–	–
CN1CC2CCC1CN2c1nc2c(cc1F)c(=O)c(C(=O)O)cn2C1CC1 (configuration not stated)	1.4 mg/kg	0.1	1.1 mg/kg	0.26	14.8 µM	–	–
O=C(O)c1cn(C2CC2)c2c(F)c(N3C[C@H]4CC3CN4)c(F)cc2c1=O	1.7 mg/kg	0.07	0.4 mg/kg	0.53	7.75 µM	> 100 mg/kg	18.5 mg/kg
CCN[C@@H]1C[C@H]2CC[C@@H](C1)N2c1c(F)cc2c(=O)c(C(=O)O)cn(C3CC3)c2c1F	5.8 mg/kg	0.61	3 mg/kg	0.17	9.1 µM	–	–
Nc1c(F)c(N2CCNCC2)c(F)c2c1c(=O)c(C(=O)O)cn2C1CC1	0.8 mg/kg	0.02	0.2 mg/kg	0.05	–	31 mg/kg	23 mg/kg
NC1CCN(c2c(F)cc3c(=O)c(C(=O)O)cn(C4CC4)c3c2F)CC1	4.7 mg/kg	0.2	1.4 mg/kg	0.08	< 1.38 µM	–	–
O=C(O)c1cn(C2CC2)c2cc(N3CCN4CCC3C4)c(F)cc2c1=O (configuration not stated)	1 mg/kg	0.03	0.3 mg/kg	0.09	8.39 µM	35 mg/kg	11 mg/kg

SMILES	ED50 [1]	MIC [2]	ED50 [3]	MIC [4]	IC50 [5]	ED50 [6]	ED50 [7]
CCN[C@@H]1C[C@H]2CC[C@@H](C1)N2c1nc2c(cc1F)c(=O)c(C(=O)O)cn2C1CC1	21 mg/kg	0.6	9.1 mg/kg	0.53	15.7 µM	–	–
N[C@H]1C[C@H]2CC[C@@H](C1)N2c1cc2c(cc1F)c(=O)c(C(=O)O)cn2C1CC1	9.5 mg/kg	0.15	2 mg/kg	0.23	8.08 µM	–	–
CN1CC2CCC1CN2c1c(F)cc2c(=O)c(C(=O)O)cn(C3CC3)c2c1F (configuration not stated)	< 1.6 mg/kg	0.13	< 1.6 mg/kg	0.15	16.2 µM	–	–
NC1CCN(c2cc3c(cc2F)c(=O)c(C(=O)O)cn3C2CC2)CC1	15 mg/kg	0.17	1.4 mg/kg	0.17	2.32 µM	–	–
Nc1c(F)c(N2CCN3CCC2C3)c(F)c2c1c(=O)c(C(=O)O)cn2C1CC1 (configuration not stated)	0.6 mg/kg	0.03	0.2 mg/kg	0.08	14.1 µM	–	–
Cl.O=C(O)c1cn(C2CC2)c2nc(N3C[C@@H]4CC3CN4)c(F)cc2c1=O	2.2 mg/kg	0.03	1.6 mg/kg	0.26	–	–	–
Br.O=C(O)c1cn(C2CC2)c2cc(N3C[C@@H]4CC3CN4)c(F)cc2c1=O	1.9 mg/kg	0.04	0.2 mg/kg	0.3	4.48 µM	> 100 mg/kg	12.5 mg/kg
CN1CC2C[C@@H]1CN2c1c(F)cc2c(=O)c(C(=O)O)cn(C3CC3)c2c1F.Cl	0.9 mg/kg	0.09	0.5 mg/kg	0.17	7.28 µM	13 mg/kg	14 mg/kg
Cl.N[C@@H]1C[C@H]2CC[C@@H](C1)N2c1nc2c(cc1F)c(=O)c(C(=O)O)cn2C1CC1	2.1 mg/kg	0.25	1.1 mg/kg	0.46	42.8 µM	29 mg/kg	21 mg/kg
Cl.N[C@H]1C[C@H]2CC[C@@H](C1)N2c1nc2c(cc1F)c(=O)c(C(=O)O)cn2C1CC1	71 mg/kg	0.79	6 mg/kg	0.4	18.3 µM	–	–
Cl.N[C@@H]1C[C@H]2CC[C@@H](C1)N2c1c(F)cc2c(=O)c(C(=O)O)cn(C3CC3)c2c1F	21 mg/kg	0.26	4 mg/kg	0.11	8.92 µM	–	–
CCN[C@H]1C[C@H]2CC[C@@H](C1)N2c1cc2c(cc1F)c(=O)c(C(=O)O)cn2C1CC1.F	–	2.76	–	1.81	41.7 µM	–	–
Br.Nc1c(F)c(N2C[C@@H]3CC2CN3)c(F)c2c1c(=O)c(C(=O)O)cn2C1CC1	6.1 mg/kg	0.07	1.1 mg/kg	0.25	–	–	–
O=C(O)c1cn(C2CC2)c2nc(N3CCNCC3)c(F)cc2c1=O	0.7 mg/kg	0.06	0.4 mg/kg	1.21	150 µM	–	–
O=C(O)c1cn(C2CC2)c2cc(N3CCNCC3)c(F)cc2c1=O [CIPROFLOXACIN]	1.2 mg/kg	0.06	0.3 mg/kg	0.91	–	> 100 mg/kg	29 mg/kg
